Measured values published in ChEMBL document CHEMBL1139130, “New C-5 substituted pyrrolotriazine dual inhibitors of EGFR and HER2 protein tyrosine kinases” (Bioorg Med Chem Lett, 2007).
pIC50: −log10 of the molar value.

Assays:
[1] = target: T1, Receptor tyrosine-protein kinase erbB-2 (Homo sapiens, UniProt P04626); assay: Inhibition of human recombinant cytoplasmic HER2 kinase expressed in Sf9 cells
[2] = system: A2780; assay: Antiproliferative activity against human A2780 cells; assay type: functional, cell-based
[3] = system: Liver; assay: Metabolic stability in mouse liver microsomes assessed as rate of metabolism per mg protein at 3 uM after 10 mins; assay type: ADME, Microsome
Method in brief: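 Test compound at 3 µM incubated 10 min with mouse liver microsomes plus NADPH. Rate of metabolism expressed as nmol min⁻¹ mg protein⁻¹.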

[4] = target: Epidermal growth factor receptor (Homo sapiens, UniProt P00533)
Chain of Epidermal growth factor receptor (P00533 whole entry): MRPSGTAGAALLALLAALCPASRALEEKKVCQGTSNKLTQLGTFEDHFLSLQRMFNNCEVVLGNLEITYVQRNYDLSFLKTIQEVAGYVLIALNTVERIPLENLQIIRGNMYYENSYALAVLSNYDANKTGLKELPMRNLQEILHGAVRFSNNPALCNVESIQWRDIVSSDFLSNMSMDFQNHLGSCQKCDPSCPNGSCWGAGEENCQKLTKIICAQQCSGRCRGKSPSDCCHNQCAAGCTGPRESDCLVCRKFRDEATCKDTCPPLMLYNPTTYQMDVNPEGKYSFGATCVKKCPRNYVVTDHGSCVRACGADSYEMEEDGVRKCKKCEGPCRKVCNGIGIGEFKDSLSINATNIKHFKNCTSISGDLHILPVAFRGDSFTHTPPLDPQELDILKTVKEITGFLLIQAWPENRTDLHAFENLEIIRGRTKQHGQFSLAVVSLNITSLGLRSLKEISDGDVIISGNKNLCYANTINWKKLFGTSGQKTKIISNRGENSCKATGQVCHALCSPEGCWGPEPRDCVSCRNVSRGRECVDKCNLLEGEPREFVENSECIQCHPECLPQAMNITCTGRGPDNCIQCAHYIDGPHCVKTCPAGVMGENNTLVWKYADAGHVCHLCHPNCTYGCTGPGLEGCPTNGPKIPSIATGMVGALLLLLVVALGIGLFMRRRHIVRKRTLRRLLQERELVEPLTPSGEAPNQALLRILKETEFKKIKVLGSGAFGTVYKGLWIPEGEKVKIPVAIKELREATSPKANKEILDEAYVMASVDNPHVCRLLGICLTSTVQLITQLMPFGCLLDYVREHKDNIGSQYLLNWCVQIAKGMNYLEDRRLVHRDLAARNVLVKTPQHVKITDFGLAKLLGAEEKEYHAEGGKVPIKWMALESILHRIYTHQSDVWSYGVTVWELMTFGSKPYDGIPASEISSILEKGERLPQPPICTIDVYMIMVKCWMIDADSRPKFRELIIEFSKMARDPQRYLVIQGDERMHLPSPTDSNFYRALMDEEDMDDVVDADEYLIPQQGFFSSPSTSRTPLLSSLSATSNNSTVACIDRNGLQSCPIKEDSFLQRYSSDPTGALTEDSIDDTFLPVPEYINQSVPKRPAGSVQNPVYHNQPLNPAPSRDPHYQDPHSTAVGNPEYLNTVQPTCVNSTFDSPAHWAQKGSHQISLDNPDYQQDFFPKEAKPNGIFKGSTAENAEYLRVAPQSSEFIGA

[5] = system: NCI-N87; assay: Antiproliferative activity against human N87 cells; assay type: functional, cell-based
[6] = system: HT-29; assay: Antiproliferative activity against human HT29 cells
[7] = Antitumor activity against human GEO cells xenografted athymic mouse at 240 mg/kg, sc QD for 21 days; assay type: functional; details: po, 504 h, read-out: TGI, in the assay text read “po QD” for “sc QD”
Method in brief: (§1)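 Tumor cells were implanted subcutaneously in athymic mice and staged to about 100 mg before dosing, with drug given orally. […] Probability was assessed for median tumor weight at the end of treatment.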

[8] = target: Vascular endothelial growth factor receptor 2 (Homo sapiens, UniProt P35968); assay: Inhibition of VEGFR2
Chain of Vascular endothelial growth factor receptor 2 (P35968 whole entry): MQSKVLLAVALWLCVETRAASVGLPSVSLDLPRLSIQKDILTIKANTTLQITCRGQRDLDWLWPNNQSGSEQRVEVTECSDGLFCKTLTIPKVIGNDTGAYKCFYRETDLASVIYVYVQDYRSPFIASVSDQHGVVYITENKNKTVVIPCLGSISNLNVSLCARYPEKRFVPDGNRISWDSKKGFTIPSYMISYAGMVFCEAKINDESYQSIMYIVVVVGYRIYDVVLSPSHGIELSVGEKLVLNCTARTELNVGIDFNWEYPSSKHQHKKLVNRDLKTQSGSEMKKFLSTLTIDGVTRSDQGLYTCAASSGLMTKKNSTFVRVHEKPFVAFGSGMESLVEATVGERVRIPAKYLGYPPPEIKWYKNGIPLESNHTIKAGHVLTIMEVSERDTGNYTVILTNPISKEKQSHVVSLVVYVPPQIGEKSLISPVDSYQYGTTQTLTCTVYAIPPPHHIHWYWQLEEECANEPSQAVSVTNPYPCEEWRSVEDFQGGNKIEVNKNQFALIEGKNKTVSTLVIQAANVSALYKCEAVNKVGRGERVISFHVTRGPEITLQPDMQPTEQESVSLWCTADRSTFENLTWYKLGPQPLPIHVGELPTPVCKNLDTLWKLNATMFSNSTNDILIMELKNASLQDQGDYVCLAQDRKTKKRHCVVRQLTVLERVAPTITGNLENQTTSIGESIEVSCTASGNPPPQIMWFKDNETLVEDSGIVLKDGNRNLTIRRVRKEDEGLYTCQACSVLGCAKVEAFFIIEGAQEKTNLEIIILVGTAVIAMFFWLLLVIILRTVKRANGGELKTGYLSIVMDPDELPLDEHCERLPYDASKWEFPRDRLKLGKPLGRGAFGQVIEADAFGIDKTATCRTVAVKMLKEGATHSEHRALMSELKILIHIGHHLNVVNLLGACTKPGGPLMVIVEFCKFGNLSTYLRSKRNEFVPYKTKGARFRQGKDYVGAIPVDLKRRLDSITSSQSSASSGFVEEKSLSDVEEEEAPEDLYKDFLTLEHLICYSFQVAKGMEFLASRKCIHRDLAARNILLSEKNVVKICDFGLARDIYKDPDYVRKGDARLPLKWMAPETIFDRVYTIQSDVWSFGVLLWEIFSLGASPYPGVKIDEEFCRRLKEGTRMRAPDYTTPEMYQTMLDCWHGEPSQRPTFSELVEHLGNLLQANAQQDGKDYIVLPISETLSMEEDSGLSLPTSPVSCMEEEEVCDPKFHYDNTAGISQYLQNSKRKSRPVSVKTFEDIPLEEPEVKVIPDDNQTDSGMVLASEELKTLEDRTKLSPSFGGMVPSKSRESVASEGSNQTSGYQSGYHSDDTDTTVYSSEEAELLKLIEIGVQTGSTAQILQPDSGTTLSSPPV
Method in brief: (§2)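 Kinase panel values are IC50s reported as the mean of at least three determinations, with variability around the mean under 15%.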

[9] = target: T1, Receptor tyrosine-protein kinase erbB-2; assay: Inhibition of HER2 phosphorylation in human N87 cells; assay type: cell-based; details: NCI-N87
Method in brief: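 N87 human gastric carcinoma cells, which overexpress EGFR and HER2, were exposed to a range of compound concentrations for 1 h. Cell lysates were then Western blotted with anti-phosphotyrosine and anti-HER2 antibodies to follow HER2 phosphorylation.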

[10] = Inhibition of PKA; set-up: species or system Homo sapiens
Method in brief: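 IC50 values are means of at least three determinations, with variability around the mean under 15%.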

[11] = system: NCI-N87; assay: Antitumor activity against human N87 cells xenografted athymic mouse at 30 mg/kg, sc QD for 14 days; assay type: functional; details: NCI-N87, po, 336 h, read-out: TGI, in the assay text read “po QD” for “sc QD”; method in brief: as §1
[12] = system: NCI-N87; assay: Antitumor activity against human N87 cells xenografted athymic mouse at 60 mg/kg, sc QD for 14 days; assay type: functional; details: NCI-N87, po, 336 h, read-out: TGI, in the assay text read “po QD” for “sc QD”; method in brief: as §1
[13] = system: Mus musculus; assay: Toxicity in mouse at 240 mg/kg, po; details: in vivo
[14] = system: NCI-N87; assay: Antitumor activity against human N87 cells xenografted athymic mouse at 240 mg/kg, sc QD for 14 days; assay type: functional; details: NCI-N87, po, 336 h, read-out: TGI, in the assay text read “po QD” for “sc QD”; method in brief: as §1
[15] = Antitumor activity against human GEO cells xenografted athymic mouse at 30 mg/kg, sc QD for 21 days; assay type: functional; details: po, 504 h, read-out: TGI, in the assay text read “po QD” for “sc QD”; method in brief: as §1
[16] = system: Mus musculus; assay: Toxicity in mouse assessed as wieght loss at 240 mg/kg, po; details: in vivo
[17] = system: Mus musculus; assay: AUC in BALB/C mouse at 50 mg/kg, po after 4 hrs; assay type: ADME, organism-based, Plasma; set-up: time < 4 hr, dose 50 mg/kg, route oral; details: in vivo
Method in brief: (§3)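 Single oral 50 mg/kg dose in male Balb/C mice. AUC taken over 4 h, and plasma concentration measured at 4 h.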

[18] = Fraction unbound (%) ligand in mouse serum at 10 uM by equilibrium dialysis; assay type: ADME, cell-free, Plasma
[19] = Plasma concentration in BALB/C mouse at 50 mg/kg, po after 4 hrs; assay type: ADME, organism-based; set-up: dose 50 mg/kg, route oral; method in brief: as §3
[20] = target: Tyrosine-protein kinase Lck (Homo sapiens, UniProt P06239); assay: Inhibition of LCK kinase
Chain of Tyrosine-protein kinase Lck (P06239 whole entry): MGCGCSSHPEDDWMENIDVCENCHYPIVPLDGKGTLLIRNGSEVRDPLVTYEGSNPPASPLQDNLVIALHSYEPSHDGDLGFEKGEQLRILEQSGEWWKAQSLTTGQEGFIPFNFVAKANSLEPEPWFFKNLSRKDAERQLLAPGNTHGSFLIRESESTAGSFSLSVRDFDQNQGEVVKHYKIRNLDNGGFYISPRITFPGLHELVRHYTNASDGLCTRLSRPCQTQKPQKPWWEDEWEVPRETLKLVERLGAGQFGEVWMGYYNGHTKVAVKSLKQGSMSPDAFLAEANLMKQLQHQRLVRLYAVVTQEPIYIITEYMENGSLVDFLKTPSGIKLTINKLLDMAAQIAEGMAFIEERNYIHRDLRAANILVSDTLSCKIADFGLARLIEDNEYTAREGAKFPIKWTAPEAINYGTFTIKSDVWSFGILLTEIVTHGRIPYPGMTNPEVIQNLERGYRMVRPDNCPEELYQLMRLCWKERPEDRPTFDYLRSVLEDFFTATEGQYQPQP
Method in brief: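 IC50 is the mean of at least three determinations, with variability around the mean below 15%.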

[21] = Antitumor activity against human GEO cells xenografted athymic mouse at 60 mg/kg, sc QD for 21 days; assay type: functional; details: po, 504 h, read-out: TGI, in the assay text read “po QD” for “sc QD”; method in brief: as §1
[22] = Permeability across Caco-2 cell membrane; assay type: ADME, cell-based; details: human, read-out: permeability
[23] = system: NCI-N87; assay: Antitumor activity against human N87 cells xenografted athymic mouse at 120 mg/kg, sc QD for 14 days; assay type: functional; details: NCI-N87, po, 336 h, read-out: TGI, in the assay text read “po QD” for “sc QD”; method in brief: as §1
[24] = Antitumor activity against human GEO cells xenografted athymic mouse at 120 mg/kg, sc QD for 21 days; assay type: functional; details: po, 504 h, read-out: TGI, in the assay text read “po QD” for “sc QD”; method in brief: as §1
[25] = target: MAP kinase p38 (Homo sapiens, UniProt O15264+Q15759+Q16539+P53778); assay: Inhibition of p38 kinase; assay type: protein assay; method in brief: as §2
[26] = target: Hepatocyte growth factor receptor (Homo sapiens, UniProt P08581); assay: Inhibition of Met kinase; method in brief: as §2

T1 sequence (P04626 whole entry): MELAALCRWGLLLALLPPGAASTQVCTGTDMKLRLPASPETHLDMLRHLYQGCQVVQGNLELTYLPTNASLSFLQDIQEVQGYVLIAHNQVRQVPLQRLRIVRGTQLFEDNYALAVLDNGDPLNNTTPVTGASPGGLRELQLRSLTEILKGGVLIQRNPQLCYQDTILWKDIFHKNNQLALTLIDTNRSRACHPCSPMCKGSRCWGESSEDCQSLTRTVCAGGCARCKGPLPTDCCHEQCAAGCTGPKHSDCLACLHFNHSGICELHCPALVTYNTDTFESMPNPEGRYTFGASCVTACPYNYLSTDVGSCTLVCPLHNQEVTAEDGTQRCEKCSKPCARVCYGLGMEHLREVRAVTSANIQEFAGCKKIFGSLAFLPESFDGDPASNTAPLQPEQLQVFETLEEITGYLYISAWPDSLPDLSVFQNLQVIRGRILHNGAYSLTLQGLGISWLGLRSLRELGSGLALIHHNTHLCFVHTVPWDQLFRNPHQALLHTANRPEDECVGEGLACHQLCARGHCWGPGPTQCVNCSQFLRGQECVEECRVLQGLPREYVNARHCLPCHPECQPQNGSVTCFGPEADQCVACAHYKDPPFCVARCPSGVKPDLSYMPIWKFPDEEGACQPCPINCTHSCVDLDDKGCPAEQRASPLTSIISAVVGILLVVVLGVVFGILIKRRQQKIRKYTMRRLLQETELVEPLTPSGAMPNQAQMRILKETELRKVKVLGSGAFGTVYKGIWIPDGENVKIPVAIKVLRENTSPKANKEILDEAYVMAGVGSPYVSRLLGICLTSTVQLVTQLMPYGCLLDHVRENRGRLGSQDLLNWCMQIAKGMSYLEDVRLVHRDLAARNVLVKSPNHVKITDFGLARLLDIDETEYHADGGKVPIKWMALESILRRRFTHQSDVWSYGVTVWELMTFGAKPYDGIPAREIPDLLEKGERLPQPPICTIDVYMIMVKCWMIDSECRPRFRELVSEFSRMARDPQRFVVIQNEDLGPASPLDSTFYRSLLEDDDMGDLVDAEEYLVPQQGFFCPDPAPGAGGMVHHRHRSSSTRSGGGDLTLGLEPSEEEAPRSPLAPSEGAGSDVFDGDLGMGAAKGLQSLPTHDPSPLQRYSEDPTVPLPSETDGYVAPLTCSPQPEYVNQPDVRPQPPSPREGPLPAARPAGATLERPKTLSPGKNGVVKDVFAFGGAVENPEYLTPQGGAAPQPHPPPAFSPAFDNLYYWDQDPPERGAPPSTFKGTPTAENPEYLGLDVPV

SMILES: NCCCOCc1ccn2ncnc(Nc3ccc4c(cnn4Cc4cccc(F)c4)c3)c12
- pIC50 [1]: 7.22
- pIC50 [2]: 5.13
- Stability [3]: 0.01 nmol/min/mg
- pIC50 [4]: 7.19
- pIC50 [5]: 6.19

SMILES: NCCCCOCc1ccn2ncnc(Nc3ccc4c(cnn4Cc4cccc(F)c4)c3)c12
- pIC50 [1]: 6.89
- pIC50 [4]: 6.80

SMILES: Fc1cccc(Cn2ncc3cc(Nc4ncnn5ccc(COCC6CCNCC6)c45)ccc32)c1
- pIC50 [1]: 6.92
- pIC50 [2]: 5.31
- pIC50 [4]: 6.89
- pIC50 [5]: 6.14

SMILES: Cc1ccn2ncnc(Nc3ccc4c(cnn4Cc4ccccn4)c3)c12
- pIC50 [1]: 6.51
- pIC50 [4]: 6.70

SMILES: OCc1ccn2ncnc(Nc3ccc4c(cnn4Cc4cccc(F)c4)c3)c12
- pIC50 [1]: 6.96
- pIC50 [4]: 6.92
- pIC50 [6]: < 5.00
- pIC50 [5]: 5.13

SMILES: NC(=O)COCc1ccn2ncnc(Nc3ccc4c(cnn4Cc4cccc(F)c4)c3)c12
- pIC50 [1]: 6.96
- pIC50 [2]: < 5.00
- pIC50 [4]: 6.85
- pIC50 [5]: 5.77

SMILES: Fc1cccc(Cn2ncc3cc(Nc4ncnn5ccc(COC[C@H]6CNCCO6)c45)ccc32)c1
- pIC50 [1]: 7.22
- pIC50 [2]: < 5.00
- pIC50 [4]: 7.08
- pIC50 [5]: 6.89

SMILES: C[C@@H](c1ccccc1)n1ncc2cc(Nc3ncnn4ccc(COC[C@@H]5CNCCO5)c34)ccc21
- pIC50 [1]: 6.07
- pIC50 [4]: 6.16
- pIC50 [5]: 5.66

SMILES: COC(=O)COCc1ccn2ncnc(Nc3ccc4c(cnn4Cc4cccc(F)c4)c3)c12
- pIC50 [1]: 6.55
- pIC50 [4]: 6.34
- pIC50 [5]: 5.77

SMILES: C[C@@H](c1cccc(F)c1)n1ncc2cc(Nc3ncnn4ccc(COC[C@@H]5CNCCO5)c34)ccc21
- pIC50 [1]: 6.29
- pIC50 [4]: 6.40

SMILES: O=C(O)COCc1ccn2ncnc(Nc3ccc4c(cnn4Cc4cccc(F)c4)c3)c12
- pIC50 [1]: 7.74
- pIC50 [2]: < 5.00
- pIC50 [4]: 7.52
- pIC50 [5]: < 5.00

SMILES: C[C@H](c1ccccc1)n1ncc2cc(Nc3ncnn4ccc(COC[C@@H]5CNCCO5)c34)ccc21
- pIC50 [1]: 6.89
- pIC50 [4]: 6.92
- pIC50 [5]: 6.18

SMILES: Cc1ccn2ncnc(Nc3ccc4[nH]ncc4c3)c12
- pIC50 [1]: < 6.00
- pIC50 [4]: 6.68

SMILES: Cc1ccn2ncnc(Nc3ccc4c(cnn4Cc4cccc(F)c4)c3)c12
- pIC50 [1]: 7.06
- Stability [3]: 0.14 nmol/min/mg
- pIC50 [4]: 7.09
- pIC50 [6]: < 5.00
- pIC50 [5]: 6.42

SMILES: Fc1cccc(Cn2ncc3cc(Nc4ncnn5ccc(COCC6CNCCOC6)c45)ccc32)c1 (stereo not drawn)
- pIC50 [1]: 6.85
- pIC50 [2]: < 5.00
- pIC50 [4]: 6.68
- pIC50 [5]: 5.70

SMILES: NCCOCc1ccn2ncnc(Nc3ccc4c(cnn4Cc4cccc(F)c4)c3)c12
- pIC50 [2]: 5.08
- pIC50 [5]: 5.77

SMILES: C[C@H](c1cccc(F)c1)n1ncc2cc(Nc3ncnn4ccc(COC[C@@H]5CNCCO5)c34)ccc21
- pIC50 [1]: 7.39
- pIC50 [4]: 7.17
- pIC50 [5]: 6.89

SMILES: Fc1cccc(COc2ccc(Nc3ncnn4ccc(COC[C@@H]5CNCCO5)c34)cc2Cl)c1
- pIC50 [5]: 6.21

SMILES: Fc1cccc(Cn2ncc3cc(Nc4ncnn5ccc(COC[C@@H]6CNCCO6)c45)ccc32)c1
- inhibition in vivo at 240 mg/kg [7]: 91%
- pIC50 [1]: 7.26
- pIC50 [8]: < 5.00
- pIC50 [2]: 5.06
- Activity [9]: Dose-dependent effect
- pIC50 [10]: < 4.30
- inhibition in vivo at 30 mg/kg [11]: 28%
- inhibition in vivo at 60 mg/kg [12]: 51%
- Activity [13]: Non-toxic
- inhibition in vivo at 240 mg/kg [14]: 111%
- inhibition in vivo at 30 mg/kg [15]: 21%
- Activity [16]: Non-toxic
- AUC [17]: 29 µM·h
- fraction unbound at 10 µM [18]: 0.026
- Stability [3]: 0.07 nmol/min/mg
- concentration at 4 h [19]: 5.8 µM
- pIC50 [20]: < 5.30
- inhibition in vivo at 60 mg/kg [21]: 55%
- pIC50 [4]: 7.21
- Papp [22]: 6.4 ×10⁻⁶ cm/s
- inhibition in vivo at 120 mg/kg [23]: 70%
- inhibition in vivo at 120 mg/kg [24]: 71%
- IC50 [25]: > 50000 nM
- pIC50 [26]: 5.19
- pIC50 [5]: 7.08

SMILES: c1cncc(Cn2ncc3cc(Nc4ncnn5ccc(COC[C@@H]6CNCCO6)c45)ccc32)c1
- pIC50 [1]: 6.39
- pIC50 [4]: 6.09
- pIC50 [5]: 6.26

SMILES: Cc1ccn2ncnc(Nc3ccc(F)c(Cl)c3)c12
- pIC50 [1]: < 6.00

SMILES: COCCOCc1ccn2ncnc(Nc3ccc4c(cnn4Cc4cccc(F)c4)c3)c12
- pIC50 [1]: 6.38

SMILES: Cc1ccn2ncnc(Nc3ccc4c(cnn4Cc4cccnc4)c3)c12
- pIC50 [1]: 6.60
- pIC50 [4]: 5.74

SMILES: CN(C)CCCOCc1ccn2ncnc(Nc3ccc4c(cnn4Cc4cccc(F)c4)c3)c12
- pIC50 [1]: 6.25
- Stability [3]: 0.12 nmol/min/mg
- pIC50 [4]: 6.21

SMILES: Fc1cccc(Cn2ncc3cc(Nc4ncnn5ccc(COC[C@@H]6COCCN6)c45)ccc32)c1
- pIC50 [1]: 6.23
- pIC50 [2]: < 5.00
- pIC50 [4]: 6.19
- pIC50 [5]: 5.52

SMILES: Cc1ccn2ncnc(Nc3ccc4c(cnn4Cc4ccccc4)c3)c12
- pIC50 [1]: 6.96
- pIC50 [4]: 7.07

SMILES: COCc1ccn2ncnc(Nc3ccc4c(cnn4Cc4cccc(F)c4)c3)c12
- pIC50 [1]: 6.38
- Stability [3]: 0.24 nmol/min/mg
- pIC50 [4]: 6.47

SMILES: Fc1cccc(Cn2ncc3cc(Nc4ncnn5ccc(COC[C@H]6CCCNC6)c45)ccc32)c1
- pIC50 [1]: 6.77
- pIC50 [2]: 5.13
- pIC50 [4]: 6.72
- pIC50 [5]: 6.01

SMILES: Fc1cccc(Cn2ncc3cc(Nc4ncnn5ccc(COC6CCNCC6)c45)ccc32)c1
- pIC50 [1]: 7.15
- pIC50 [2]: 5.22
- Stability [3]: 0.02 nmol/min/mg
- pIC50 [4]: 7.14
- pIC50 [5]: 6.48

SMILES: c1ccc(Cn2ncc3cc(Nc4ncnn5ccc(COC[C@@H]6CNCCO6)c45)ccc32)nc1
- pIC50 [1]: 6.42
- pIC50 [4]: 6.30
- pIC50 [5]: 6.62

SMILES: Cc1ccn2ncnc(Nc3ccc(OCc4cccc(F)c4)c(Cl)c3)c12
- pIC50 [1]: 6.37
- pIC50 [4]: 6.60

SMILES: COc1cn2ncnc(Nc3ccc4c(cnn4Cc4cccc(F)c4)c3)c2c1COC[C@@H]1CNCCO1
- pIC50 [1]: 6.60
- pIC50 [4]: 6.37
- pIC50 [5]: 5.47
